In test [1] the test system is Rattus norvegicus. Briefly: Neuroprotective activity against ACR-intoxicated Sprague-Dawley rat assessed as increase in noradrenaline level in brain at 50 mg/kg, ip administered 10 mins prior to ACR injection 3 days per week for 3 weeks by ELISA relative to control. The test is classed as functional. To be noted: route intraperitoneal. The method in brief: (§1)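 Female Sprague–Dawley rats (n = 10/group) were injected with ACR 50 mg/kg ip in water, with agent at 50 mg/kg ip in 2% Tween 80 10 min before, 3 days/week for 3 weeks. Brain was homogenized 10% w/v in 50 mM Tris–HCl pH 7.4 with 300 mM sucrose and spun 1800 × g for 10 min at 4 °C. Adrenaline and noradrenaline were measured in the supernatant, as ng/mg protein.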
(ELISA stands for enzyme-linked immunosorbent assay.)

Test [2] concerns Rattus norvegicus. The test is described as follows: Neuroprotective activity against ACR-intoxicated Sprague-Dawley rat assessed as increase in CK level in brain at 50 mg/kg, ip administered 10 mins prior to ACR injection 3 days per week for 3 weeks by spectrofluorimetrically relative to control. The test is classed as functional. The conditions noted are these: route intraperitoneal. Summed up: (§2)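 Female Sprague–Dawley rats (n = 10/group) were dosed ip with ACR 50 mg/kg (water). Pretreatment was 50 mg/kg ip in 2% Tween 80 given 10 min earlier, 3 days/week for 3 weeks. The brain 10% homogenate (50 mM Tris–HCl pH 7.4, 300 mM sucrose) was centrifuged 1800 × g for 10 min at 4 °C. Supernatant LDH and CK activities were read spectrophotometrically by kit, as U/mg protein.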

Test [3] relates to Rattus norvegicus. Briefly: Neuroprotective activity against ACR-intoxicated Sprague-Dawley rat assessed as increase in dopamine level in brain at 50 mg/kg, ip administered 10 mins prior to ACR injection 3 days per week for 3 weeks by spectrofluorimetrically relative to control. The test is classed as functional. The conditions noted are these: route intraperitoneal. Summed up: (§3)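 In this rat model (female Sprague–Dawley, n = 10/group), ACR 50 mg/kg ip in water was preceded by 10 min with agent at 50 mg/kg ip in 2% Tween 80, 3 days/week for 3 weeks. Brain dopamine was determined spectrofluorimetrically and expressed as ng/g tissue.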

For test [4], the system named is Rattus norvegicus. Briefly: Neuroprotective activity against ACR-intoxicated Sprague-Dawley rat assessed as increase in Gpx level in brain at 50 mg/kg, ip administered 10 mins prior to ACR injection 3 days per week for 3 weeks […] relative to control. The test is classed as functional. To be noted: route intraperitoneal.
Another test has as its system Brain. Briefly: Neuroprotective activity against ACR-intoxicated Sprague-Dawley rat brain assessed as appearance of normal neuron at 50 mg/kg, ip administered 10 mins prior to ACR injection 3 days per week for 3 weeks by hematoxylin and eosin staining method relative to ACR group. The test is classed as functional, organism-based. Details: dose 50 mg/kg. Summed up:
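After 3 weeks of ACR (50 mg/kg ip, water) plus pretreatment (50 mg/kg ip in 2% Tween 80, 10 min before, 3 days/week), rat brains were fixed in buffered formalin for 1 week. They were then washed in tap water for 24 h, dehydrated through graded alcohol, cleared in xylene and paraffin-embedded. Sections were examined microscopically for neuronal morphology.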

Test [5] deals with Rattus norvegicus. Briefly: Neuroprotective activity against ACR-intoxicated Sprague-Dawley rat assessed as decrease in LDH level in brain at 50 mg/kg, ip administered 10 mins prior to ACR injection 3 days per week for 3 weeks by spectrofluorimetrically relative to control. The test is classed as functional. Details: scale not given: the % may be the effect or the level left. To be noted: route intraperitoneal. Summed up:
as §2

Test [6] concerns Rattus norvegicus. The test is described as follows: Neuroprotective activity against ACR-intoxicated Sprague-Dawley rat assessed as increase in GSH level in brain at 50 mg/kg, ip administered 10 mins prior to ACR injection 3 days per week for 3 weeks […] relative to control. It is filed as functional. To be noted: route intraperitoneal.
The test system of test [7] is Rattus norvegicus. The test is described as follows: Neuroprotective activity against ACR-intoxicated Sprague-Dawley rat assessed as increase in adrenaline level in brain at 50 mg/kg, ip administered 10 mins prior to ACR injection 3 days per week for 3 weeks by ELISA relative to control. The test is classed as functional. The conditions noted are these: route intraperitoneal. The method in brief: as §1

Test [8] has as its system Rattus norvegicus. Briefly: Neuroprotective activity against ACR-intoxicated Sprague-Dawley rat assessed as decrease in malinoaldehyde level in brain at 50 mg/kg, ip administered 10 mins prior to ACR injection 3 days per week for 3 weeks […] relative to control. The test is classed as functional. Details: scale not given: the % may be the effect or the level left. To be noted: route intraperitoneal.

Test [9] has as its system Rattus norvegicus. Briefly: Neuroprotective activity against ACR-intoxicated Sprague-Dawley rat assessed as increase in SOD level in brain at 50 mg/kg, ip administered 10 mins prior to ACR injection 3 days per week for 3 weeks by spectrofluorimetrically relative to control. The test is classed as functional. To be noted: route intraperitoneal. The method in brief: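 Female Sprague–Dawley rats (160–180 g, n = 10/group) received ACR 50 mg/kg ip in water. Test agents were given at 50 mg/kg ip in 2% Tween 80, 10 min before ACR, 3 days/week for 3 weeks. Brain was homogenized 10% w/v in ice-cold 50 mM Tris–HCl pH 7.4 with 300 mM sucrose and spun 1800 × g for 10 min at 4 °C. Supernatant MDA, GSH, GPx and SOD were read spectrophotometrically by kit and expressed per mg protein (Lowry).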

The subject of test [10] is Rattus norvegicus. The test is described as follows: Neuroprotective activity against ACR-intoxicated Sprague-Dawley rat assessed as decrease in GSH level in brain at 50 mg/kg, ip administered 10 mins prior to ACR injection 3 days per week for 3 weeks […] relative to control. It is filed as functional. Details: scale not given: the % may be the effect or the level left. The conditions noted are these: route intraperitoneal.

Test [11] deals with Rattus norvegicus. The test is described as follows: Neuroprotective activity against ACR-intoxicated Sprague-Dawley rat assessed as decrease in dopamine level in brain at 50 mg/kg, ip administered 10 mins prior to ACR injection 3 days per week for 3 weeks by spectrofluorimetrically relative to control. It is filed as functional. Details: scale not given: the % may be the effect or the level left. The conditions noted are these: route intraperitoneal. Summed up:
as §3

Molecules are shown by their SMILES. Active and inactive are the calls of the source. The rule behind the calls is not given here.

For the compound `O=C(Cc1nnn[nH]1)NC(Cc1c[nH]c2ccccc12)C(=O)O` (centres undefined), the Activity in the test on Rattus norvegicus [1] was 21%; in the test with Rattus norvegicus [2], 64%; in the test with Rattus norvegicus [3], 29%; with Rattus norvegicus [4], 50%; in the test with Rattus norvegicus [5], 35%; in the test with Rattus norvegicus [6] it was 36%. The Activity worked out at 67% with Rattus norvegicus [7], 26% in the test with Rattus norvegicus [8] and 94% with Rattus norvegicus [9]. In addition, in the test with Brain, the result was Active.
For the compound `CCOC(=O)c1c(N)cnc(Cc2c[nH]c3ccccc23)c1Nc1ccccc1`, the Activity in the test on Rattus norvegicus [1] was determined as 2%; with Rattus norvegicus [2] it was 14%; with Rattus norvegicus [3] it was 9%; with Rattus norvegicus [4] it was 23%; in the test with Rattus norvegicus [10], 18%; in the test on Rattus norvegicus [5] it was 20%. Besides, the Activity with Rattus norvegicus [7] was determined as 14%; in the test on Rattus norvegicus [8], 10%; in the test on Rattus norvegicus [9] it was 6%. Further, the outcome with Brain was Active.
In the case of `C=NC(Cc1c[nH]c2ccccc12)C(=O)C1C(N)=NC(=N)N=C1N` (centres undefined), the Activity in the test with Rattus norvegicus [1] stood at 1%; in the test with Rattus norvegicus [2] it was 7%; with Rattus norvegicus [4], 1%; in the test with Rattus norvegicus [11], 2%; in the test with Rattus norvegicus [10], 18%; with Rattus norvegicus [5], 10%. The Activity in the test with Rattus norvegicus [7] worked out at 10%; with Rattus norvegicus [8], 5%; with Rattus norvegicus [9], 3%. Further, in the test on Brain, the outcome was Active.
With `N[C@@H](Cc1c[nH]c2ccccc12)C(=O)O` [TRYPTOPHAN], the Activity worked out at 16% in the test on Rattus norvegicus [1]; 27% in the test on Rattus norvegicus [2]; 21% in the test on Rattus norvegicus [3]; 38% with Rattus norvegicus [4]; 35% in the test on Rattus norvegicus [5]; 9% in the test on Rattus norvegicus [6]. Also, the Activity is listed as 17% in the test on Rattus norvegicus [7], 25% with Rattus norvegicus [8] and 18% in the test with Rattus norvegicus [9].
As for `C=NC(Cc1c[nH]c2ccccc12)C(=O)C1C(N)=NNC1N` (centres undefined), the Activity is recorded as 6% in the test with Rattus norvegicus [1]; 22% in the test on Rattus norvegicus [2]; 15% with Rattus norvegicus [3]; 25% in the test with Rattus norvegicus [4]; 20% with Rattus norvegicus [5]; 9% in the test on Rattus norvegicus [6]. Further, the Activity is recorded as 15% with Rattus norvegicus [7], 22% with Rattus norvegicus [8] and 12% with Rattus norvegicus [9]. Further, in the test with Brain, the outcome was Active.

The values above are taken from ChEMBL document CHEMBL1773027, “Development of new indole-derived neuroprotective agents” (2011).
